Results on 15 compounds are retold here after ChEMBL document CHEMBL1255169, “Synthesis, structure-affinity relationships, and radiolabeling of selective high-affinity 5-HT4 receptor ligands as prospective imaging probes for positron emission tomography” (J Med Chem, 2010).

Activity calls are given as the source filed them. The rule behind the calls is not given here.

Test [1] deals with 5-hydroxytryptamine receptor 4 (Cavia porcellus, UniProt O70528). The experiment in a line: Displacement of [3H]GR113808 from 5HT4 receptor in guinea pig striatal membranes. It counts as cell membranes, Striatum, Membrane.
Chain of 5-hydroxytryptamine receptor 4 (Cavia porcellus, UniProt O70528) (O70528 whole entry): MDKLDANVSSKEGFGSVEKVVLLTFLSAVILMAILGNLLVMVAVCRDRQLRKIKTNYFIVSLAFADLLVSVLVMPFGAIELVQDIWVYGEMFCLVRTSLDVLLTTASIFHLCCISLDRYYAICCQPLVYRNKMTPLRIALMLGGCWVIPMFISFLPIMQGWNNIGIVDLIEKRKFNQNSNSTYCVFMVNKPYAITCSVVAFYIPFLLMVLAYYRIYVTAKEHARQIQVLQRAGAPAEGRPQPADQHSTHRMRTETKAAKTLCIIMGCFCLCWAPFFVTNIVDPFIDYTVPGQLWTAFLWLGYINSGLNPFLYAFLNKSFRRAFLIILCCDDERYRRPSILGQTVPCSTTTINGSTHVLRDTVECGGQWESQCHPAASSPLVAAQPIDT
In test [2] the target is T1, 5-hydroxytryptamine receptor 4 (Homo sapiens, UniProt Q13639). The experiment in a line: Displacement of [3H]GR113808 from human recombinant 5HT4 receptor expressed in HEK293 cells. Type of test: cell-based.
T1 sequence (Q13639 whole entry): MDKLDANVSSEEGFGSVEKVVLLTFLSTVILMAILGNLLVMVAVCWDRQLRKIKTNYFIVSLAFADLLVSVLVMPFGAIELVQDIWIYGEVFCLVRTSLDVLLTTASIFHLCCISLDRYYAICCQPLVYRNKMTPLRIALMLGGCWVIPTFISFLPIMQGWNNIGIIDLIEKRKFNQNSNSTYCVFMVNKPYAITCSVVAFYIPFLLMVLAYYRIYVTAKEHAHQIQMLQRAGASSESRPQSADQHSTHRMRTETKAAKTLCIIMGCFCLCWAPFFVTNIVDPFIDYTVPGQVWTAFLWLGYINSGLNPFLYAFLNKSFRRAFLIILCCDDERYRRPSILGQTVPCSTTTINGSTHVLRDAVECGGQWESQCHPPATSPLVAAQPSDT
Test [3] has as its target 5-hydroxytryptamine receptor 2B (Homo sapiens, UniProt P41595). Kind of test: Binding affinity to human 5-HT2B receptor.
The target in test [4] is T2, Alpha-2C adrenergic receptor (Homo sapiens, UniProt P18825).
T2 sequence (P18825 whole entry): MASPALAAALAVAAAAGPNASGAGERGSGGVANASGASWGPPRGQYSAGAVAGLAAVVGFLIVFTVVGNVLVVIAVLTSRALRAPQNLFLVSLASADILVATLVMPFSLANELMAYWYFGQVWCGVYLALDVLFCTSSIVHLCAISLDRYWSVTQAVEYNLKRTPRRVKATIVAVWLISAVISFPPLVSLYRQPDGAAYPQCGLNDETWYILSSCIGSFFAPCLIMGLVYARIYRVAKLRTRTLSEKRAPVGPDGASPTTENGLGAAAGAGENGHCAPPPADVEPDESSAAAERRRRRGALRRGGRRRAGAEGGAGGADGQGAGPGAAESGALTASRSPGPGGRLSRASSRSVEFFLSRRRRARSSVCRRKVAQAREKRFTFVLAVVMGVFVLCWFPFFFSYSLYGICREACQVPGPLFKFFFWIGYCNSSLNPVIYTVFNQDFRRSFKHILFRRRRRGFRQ
Kind of test: Binding affinity to human adrenergic Alpha-2C receptor.

Test [5] deals with 5-hydroxytryptamine receptor 1D (Homo sapiens, UniProt P28221). The experiment in a line: Binding affinity to human 5-HT1D receptor.
Chain of 5-hydroxytryptamine receptor 1D (P28221 whole entry): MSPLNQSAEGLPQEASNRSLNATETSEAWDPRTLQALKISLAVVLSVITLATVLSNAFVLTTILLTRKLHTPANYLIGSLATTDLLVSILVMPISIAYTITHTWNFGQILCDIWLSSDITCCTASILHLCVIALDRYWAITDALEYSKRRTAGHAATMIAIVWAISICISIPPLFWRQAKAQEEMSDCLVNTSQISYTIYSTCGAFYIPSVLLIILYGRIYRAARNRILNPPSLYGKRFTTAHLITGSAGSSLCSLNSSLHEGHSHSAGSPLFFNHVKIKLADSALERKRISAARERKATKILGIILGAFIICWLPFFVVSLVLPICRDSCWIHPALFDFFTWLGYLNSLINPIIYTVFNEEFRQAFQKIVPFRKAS
For test [6], the target named is T1, 5-hydroxytryptamine receptor 4. The experiment in a line: Inverse agonist activity at 5HT4 receptor expressed in HEK293/L9 cells by cAMP assay. Type of test: functional, cell-based.
Test [7] has as its target D(2) dopamine receptor (Rattus norvegicus, UniProt P61169). The experiment in a line: Binding affinity to rat dopamine D2 receptor.
Test [8] addresses Sigma non-opioid intracellular receptor 1 (Rattus norvegicus, UniProt Q9R0C9). The experiment in a line: Binding affinity to rat sigma 1 receptor.
The target of test [9] is T3, Alpha-1A adrenergic receptor (Homo sapiens, UniProt P35348).
T3 sequence (P35348 whole entry): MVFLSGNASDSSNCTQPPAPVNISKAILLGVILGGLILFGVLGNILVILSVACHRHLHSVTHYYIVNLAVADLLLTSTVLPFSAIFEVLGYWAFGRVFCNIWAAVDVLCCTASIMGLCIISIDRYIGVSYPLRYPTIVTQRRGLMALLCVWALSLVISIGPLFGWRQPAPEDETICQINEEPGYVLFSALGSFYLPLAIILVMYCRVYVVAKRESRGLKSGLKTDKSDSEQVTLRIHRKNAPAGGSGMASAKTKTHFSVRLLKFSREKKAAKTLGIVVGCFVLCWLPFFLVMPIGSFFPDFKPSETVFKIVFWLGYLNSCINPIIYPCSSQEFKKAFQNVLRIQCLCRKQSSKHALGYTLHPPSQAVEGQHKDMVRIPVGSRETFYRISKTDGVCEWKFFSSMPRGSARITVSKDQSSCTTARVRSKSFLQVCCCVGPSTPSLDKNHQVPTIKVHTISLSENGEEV
The experiment in a line: Binding affinity to human adrenergic alpha1A receptor.

For test [10], the target named is Histamine H3 receptor (Cavia porcellus, UniProt Q9JI35). Kind of test: Binding affinity to guinea pig histamine H3 receptor.
Chain of Histamine H3 receptor (Q9JI35 whole entry): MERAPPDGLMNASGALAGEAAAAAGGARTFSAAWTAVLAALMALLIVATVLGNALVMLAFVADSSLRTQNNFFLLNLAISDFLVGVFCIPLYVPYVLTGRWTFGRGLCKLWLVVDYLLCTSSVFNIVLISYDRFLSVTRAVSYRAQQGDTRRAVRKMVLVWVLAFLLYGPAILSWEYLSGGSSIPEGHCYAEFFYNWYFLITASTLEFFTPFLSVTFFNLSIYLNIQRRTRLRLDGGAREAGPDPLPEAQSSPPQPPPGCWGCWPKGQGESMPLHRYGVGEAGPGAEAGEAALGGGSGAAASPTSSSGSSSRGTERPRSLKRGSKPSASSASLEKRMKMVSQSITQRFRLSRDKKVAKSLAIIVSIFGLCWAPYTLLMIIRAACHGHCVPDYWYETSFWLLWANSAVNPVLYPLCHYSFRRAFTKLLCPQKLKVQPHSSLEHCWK
Test [11] addresses T1, 5-hydroxytryptamine receptor 4. Kind of test: Agonist activity at 5HT4 receptor expressed in HEK293/L9 cells by cAMP assay. Type of test: functional, cell-based. Background: Changes in cAMP serve as a functional read-out for many G protein-coupled receptors.
Test [12] can be described thus: Binding affinity to rat sigma 2 receptor.
The target of test [13] is D(3) dopamine receptor (Rattus norvegicus, UniProt P19020). The experiment in a line: Binding affinity to rat dopamine D3 receptor.
Chain of D(3) dopamine receptor (P19020 whole entry): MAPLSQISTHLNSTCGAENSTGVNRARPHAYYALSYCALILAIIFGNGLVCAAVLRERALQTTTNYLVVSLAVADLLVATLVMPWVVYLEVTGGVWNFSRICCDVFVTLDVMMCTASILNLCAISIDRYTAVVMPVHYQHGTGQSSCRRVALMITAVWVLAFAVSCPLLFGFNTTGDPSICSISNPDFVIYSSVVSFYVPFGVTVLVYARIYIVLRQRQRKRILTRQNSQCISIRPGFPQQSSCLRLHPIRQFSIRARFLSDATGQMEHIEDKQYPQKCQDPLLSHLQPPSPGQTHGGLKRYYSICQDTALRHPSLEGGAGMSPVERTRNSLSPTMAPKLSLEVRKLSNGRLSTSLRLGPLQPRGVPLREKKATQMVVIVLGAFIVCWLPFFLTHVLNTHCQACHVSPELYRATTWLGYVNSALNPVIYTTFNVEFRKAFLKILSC
Test [14] concerns the target T4, D(4) dopamine receptor (Rattus norvegicus, UniProt P30729).
T4 sequence (P30729 whole entry): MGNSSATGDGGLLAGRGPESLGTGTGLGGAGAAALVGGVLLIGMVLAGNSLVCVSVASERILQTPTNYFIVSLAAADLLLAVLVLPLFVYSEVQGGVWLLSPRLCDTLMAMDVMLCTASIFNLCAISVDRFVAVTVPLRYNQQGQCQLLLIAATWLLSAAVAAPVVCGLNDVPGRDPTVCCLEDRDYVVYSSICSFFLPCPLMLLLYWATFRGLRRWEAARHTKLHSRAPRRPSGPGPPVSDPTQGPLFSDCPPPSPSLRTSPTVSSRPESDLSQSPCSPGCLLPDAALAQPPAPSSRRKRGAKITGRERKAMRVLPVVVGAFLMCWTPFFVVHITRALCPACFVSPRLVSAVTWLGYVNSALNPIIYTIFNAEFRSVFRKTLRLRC
The experiment in a line: Binding affinity to rat dopamine D4 receptor.

Test [15] addresses T5, Alpha-1B adrenergic receptor (Homo sapiens, UniProt P35368).
T5 sequence (P35368 whole entry): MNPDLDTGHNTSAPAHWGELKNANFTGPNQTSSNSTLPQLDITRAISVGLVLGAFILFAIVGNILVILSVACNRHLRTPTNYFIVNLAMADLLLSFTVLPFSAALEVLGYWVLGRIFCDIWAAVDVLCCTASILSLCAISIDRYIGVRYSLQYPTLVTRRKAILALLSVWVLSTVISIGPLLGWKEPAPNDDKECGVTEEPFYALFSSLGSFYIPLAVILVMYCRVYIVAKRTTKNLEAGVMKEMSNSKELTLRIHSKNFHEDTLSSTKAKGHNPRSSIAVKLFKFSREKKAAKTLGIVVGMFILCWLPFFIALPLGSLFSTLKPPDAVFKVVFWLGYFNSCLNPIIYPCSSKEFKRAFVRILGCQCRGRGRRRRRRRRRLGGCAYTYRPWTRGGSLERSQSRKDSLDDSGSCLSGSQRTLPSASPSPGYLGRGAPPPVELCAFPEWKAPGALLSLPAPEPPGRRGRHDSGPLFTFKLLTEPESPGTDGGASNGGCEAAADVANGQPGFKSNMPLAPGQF
Kind of test: Binding affinity to human adrenergic Alpha-1B receptor.

The target in test [16] is T6, 5-hydroxytryptamine receptor 2C (Homo sapiens, UniProt P28335).
T6 sequence (P28335 whole entry): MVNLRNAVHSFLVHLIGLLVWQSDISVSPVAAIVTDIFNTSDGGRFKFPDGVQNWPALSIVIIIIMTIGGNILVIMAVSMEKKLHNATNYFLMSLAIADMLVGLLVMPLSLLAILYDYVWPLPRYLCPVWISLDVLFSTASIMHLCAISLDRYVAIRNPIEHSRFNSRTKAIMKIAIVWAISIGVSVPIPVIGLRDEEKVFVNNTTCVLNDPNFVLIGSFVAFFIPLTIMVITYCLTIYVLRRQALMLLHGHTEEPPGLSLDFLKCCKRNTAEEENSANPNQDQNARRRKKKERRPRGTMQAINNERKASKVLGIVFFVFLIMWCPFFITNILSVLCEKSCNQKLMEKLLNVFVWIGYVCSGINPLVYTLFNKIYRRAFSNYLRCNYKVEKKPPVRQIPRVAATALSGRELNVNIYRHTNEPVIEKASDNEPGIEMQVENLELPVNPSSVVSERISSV
Kind of test: Binding affinity to human 5-HT2C receptor.

For test [17], the target named is T7, Alpha-2B adrenergic receptor (Homo sapiens, UniProt P18089).
T7 sequence (P18089 whole entry): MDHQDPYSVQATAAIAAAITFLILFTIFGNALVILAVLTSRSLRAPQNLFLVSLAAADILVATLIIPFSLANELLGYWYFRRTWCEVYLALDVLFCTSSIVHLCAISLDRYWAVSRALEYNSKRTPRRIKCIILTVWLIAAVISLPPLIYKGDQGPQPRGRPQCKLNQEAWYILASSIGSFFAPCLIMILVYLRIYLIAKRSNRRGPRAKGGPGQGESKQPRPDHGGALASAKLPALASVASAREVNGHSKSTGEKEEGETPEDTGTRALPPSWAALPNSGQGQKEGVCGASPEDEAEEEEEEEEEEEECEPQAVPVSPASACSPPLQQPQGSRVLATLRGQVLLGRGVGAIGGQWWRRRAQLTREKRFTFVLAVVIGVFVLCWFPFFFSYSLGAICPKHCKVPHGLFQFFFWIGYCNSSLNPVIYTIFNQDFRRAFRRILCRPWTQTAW
The experiment in a line: Binding affinity to human adrenergic alpha2B receptor. The method in brief: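 Radioligand binding run by the NIMH Psychoactive Drug Screening Program as part of a broad receptor and binding-site panel, which included α1A, α1B, α1D and α2A–C subtypes. Affinity is expressed as Ki.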

Test [18] addresses T1, 5-hydroxytryptamine receptor 4. The experiment in a line: Antagonist activity at 5HT4 receptor expressed in HEK293/L9 cells by cAMP assay. Type of test: functional, cell-based.

What is called Ki is a dissociation constant, usually derived from enzyme kinetics or from competition with a known ligand. As usually defined, the EC50 is the concentration needed to bring the measured effect to its halfway point. A lower EC50 goes with higher potency in that assay.

Chain of 5-hydroxytryptamine receptor 2B (P41595 whole entry): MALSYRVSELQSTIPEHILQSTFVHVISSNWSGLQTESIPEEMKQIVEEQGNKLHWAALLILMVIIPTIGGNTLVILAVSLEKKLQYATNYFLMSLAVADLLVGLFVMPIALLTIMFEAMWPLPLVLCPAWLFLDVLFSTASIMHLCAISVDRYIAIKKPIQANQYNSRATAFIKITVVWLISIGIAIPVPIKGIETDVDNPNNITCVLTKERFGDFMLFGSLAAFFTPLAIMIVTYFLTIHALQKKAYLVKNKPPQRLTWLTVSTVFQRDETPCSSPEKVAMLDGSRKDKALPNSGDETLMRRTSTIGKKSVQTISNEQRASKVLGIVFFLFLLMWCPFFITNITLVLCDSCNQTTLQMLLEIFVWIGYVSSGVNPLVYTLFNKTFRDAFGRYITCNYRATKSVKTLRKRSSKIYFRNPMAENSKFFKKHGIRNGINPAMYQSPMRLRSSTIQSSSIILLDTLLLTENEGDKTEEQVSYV
Chain of Sigma non-opioid intracellular receptor 1 (Q9R0C9 whole entry): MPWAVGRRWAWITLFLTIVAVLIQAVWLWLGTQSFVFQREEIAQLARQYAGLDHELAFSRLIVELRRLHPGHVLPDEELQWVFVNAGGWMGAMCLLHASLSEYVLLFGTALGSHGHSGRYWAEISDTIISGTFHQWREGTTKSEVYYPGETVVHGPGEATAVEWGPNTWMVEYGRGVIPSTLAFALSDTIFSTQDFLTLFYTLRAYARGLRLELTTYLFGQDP
Chain of D(2) dopamine receptor (P61169 whole entry): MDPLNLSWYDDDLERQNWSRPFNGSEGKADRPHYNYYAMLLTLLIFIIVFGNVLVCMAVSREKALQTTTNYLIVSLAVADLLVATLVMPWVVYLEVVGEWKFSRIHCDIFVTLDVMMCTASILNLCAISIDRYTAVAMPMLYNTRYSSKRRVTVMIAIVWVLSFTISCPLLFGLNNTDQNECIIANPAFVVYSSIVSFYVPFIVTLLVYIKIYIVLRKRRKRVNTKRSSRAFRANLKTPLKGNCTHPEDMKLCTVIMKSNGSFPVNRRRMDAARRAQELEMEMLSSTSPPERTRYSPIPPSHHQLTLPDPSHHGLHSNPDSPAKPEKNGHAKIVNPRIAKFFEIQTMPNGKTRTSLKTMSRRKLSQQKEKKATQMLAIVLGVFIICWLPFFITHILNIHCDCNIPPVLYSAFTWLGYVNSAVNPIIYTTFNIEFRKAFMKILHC

For the compound `CCCCN1CCC(COC(=O)c2cc(C#N)c(N)c3c2OCCO3)CC1`, the inhibition constant Ki in [1] came to 0.45 nM; in test [2] it was 33 nM.

For `CCCCN1CCC(COC(=O)c2cc(F)c(N)c3c2OCCO3)CC1`, the inhibition constant (Ki) in [3] came to 168 nM; in [4] it was 593 nM; in test [1] it was 0.334 nM; in test [2] it was 2.1 nM; in test [5] it was 2860 nM; in test [7] it was 615 nM. The Ki in test [8] is 55 nM; in test [9], 87.6 nM; in [10], 5.04 µM; in test [12], 12.9 nM; in [13] it was 1010 nM; in test [14] it was 316 nM. Also, the results for the Ki in test [15], in test [16] and in test [17] were 9.08 µM, 8.36 µM and 773 nM, respectively. For the same compound, the Efficacy entry in test [6] is “Active”. Besides, the EC50 in [11] is 5.89 nM.

For `CCCCCN1CCC(COC(=O)c2ccc(N)c(OC)c2)CC1`, in test [2], the inhibition constant Ki was 12 nM.

Regarding `CCCCN1CCC(CNC(=O)c2ccc(N)c(OC)c2)CC1`, the Ki in test [2] came to 8660 nM.

For the compound `CCCCN1CCC(COC(=O)c2cc([N+](=O)[O-])c(N)c3c2OCCO3)CC1`, the Ki in [2] turned out to be 7.8 nM.

Consider `CCCCN1CCC(COC(=O)c2cc(I)c(N)c3c2OCCO3)CC1`, for which, in test [1], the inhibition constant (Ki) came to 0.2 nM.

As to `CCCCN1CCC(COC(=O)c2cc(Br)c(NC)c3c2OCCO3)CC1`, the inhibitory constant (Ki) in [2] was 4.5 nM. In test [6], the Efficacy entry was “Active”. The same compound showed an EC50 in [11] of 10 nM.

As for `CCCCN1CCC(COC(=O)c2ccc(N)c(OCCF)c2)CC1`, the values for the Ki in test [1] and in test [2] were 0.215 nM and 11 nM, respectively.

On to `CCCCN1CCC(COC(=O)c2ccc(NC)c3c2OCCO3)CC1`, for which the Ki in [2] is 9.1 nM. In addition, the Efficacy entry in test [6] was “Active”. For the same compound, the EC50 in test [11] was 8.91 nM.

Regarding `CCCN1CCC(COC(=O)c2ccc(N)c(OC)c2)CC1`, the values for the inhibition constant Ki in test [1] and in test [2] were 0.901 nM and 17 nM, respectively.

In the case of `CCCCN1CCC(COC(=O)c2ccc(N)c(OCF)c2)CC1`, the inhibitory constant (Ki) in [1] is 0.334 nM; in [2], 17 nM.

As for `CCCCN1CCC(COC(=O)c2cc(I)c(NC)c3c2OCCO3)CC1`, the inhibition constant Ki in test [2] worked out at 7.4 nM. In [6], the Efficacy entry is “Active”. Also, in test [11], the EC50 was 20 nM.

As for `CCCCN1CCC(COC(=O)c2cc(C)c(N)c3c2OCCO3)CC1`, the inhibition constant Ki in test [2] amounted to 6.3 nM. In test [18], the Efficacy entry is “Active”.

Take `CCCCN1CCC(COC(=O)c2ccc(N)c3c2OCCO3)CC1`: in test [2], the Ki came out at 1.4 nM. Besides, the Efficacy entry in test [18] was “Active”.

Consider `CCCCN1CCC(COC(=O)c2cc(C#N)c(NC)c3c2OCCO3)CC1`, for which the Ki in [2] was 37 nM. Moreover, the Efficacy result in [6] was “Active”. The same compound gave an EC50 in test [11] of 15.8 nM.
